The test system of test [1] is Escherichia coli. Kind of test: Antibacterial activity against Escherichia coli BL21(DE3) incubated for 20 hrs by microdilution assay. The class given is functional. The gist of the method:
(§1)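 Broth microdilution in LB medium with 5% DMSO. Overnight cultures (LB, 37 °C, 200 rpm) were diluted 1:100 in fresh LB. Compounds were added from a twofold DMSO dilution series (5.12 mM to 20 nM stock), giving 256 μM to 1 nM final. Plates were shaken 20 h at 37 °C, 200 rpm. MIC was the lowest concentration with no visible growth.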
(In broth dilution the organism is exposed to a series of concentrations in liquid medium.)

For test [2], the system named is Escherichia coli. Kind of test: Antibacterial activity against Escherichia coli D22 incubated for 20 hrs by microdilution assay. The class given is functional. As to conditions: D22, 20 h. The gist of the method:
as §1

In test [3] the target is UDP-3-O-acyl-N-acetylglucosamine deacetylase (Escherichia coli K-12, UniProt P0A725, C63A). The experiment in a line: Inhibition of Escherichia coli LpxC C63A mutant using UDP-3-O-[(R)-3-hydroxymyristoyl]-N-acetylglucosamine substrate after 30 mins by fluorescence-bsed microplate assay.
Sequence of UDP-3-O-acyl-N-acetylglucosamine deacetylase (P0A725 whole entry C63A, the tested form may be a part): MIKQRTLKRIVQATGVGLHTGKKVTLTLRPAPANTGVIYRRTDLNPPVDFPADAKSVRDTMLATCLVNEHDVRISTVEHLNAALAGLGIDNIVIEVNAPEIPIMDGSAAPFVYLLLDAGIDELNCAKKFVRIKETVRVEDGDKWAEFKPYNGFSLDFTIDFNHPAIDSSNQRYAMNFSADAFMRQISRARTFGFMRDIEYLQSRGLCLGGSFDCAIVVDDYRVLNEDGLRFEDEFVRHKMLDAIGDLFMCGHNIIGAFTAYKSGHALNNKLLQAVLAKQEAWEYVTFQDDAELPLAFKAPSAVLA
The subject of test [4] is Escherichia coli. Kind of test: Antibacterial activity against Escherichia coli BL21(DE3) incubated overnight by agar disk diffusion clearance assay. The class given is functional. A digest of the protocol:
(§2)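 Agar disc diffusion. 150 µL of an overnight LB culture (37 °C, 200 rpm) was spread on LB agar. 6 mm filter discs were loaded with 15 µL of 10 mM compound in DMSO, with DMSO and CHIR-090 discs as controls. Plates were incubated overnight at 37 °C and the diameter of the growth-inhibition zone was measured. Values are mean ± SD of three independent experiments.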
Background: In agar diffusion tests the substance spreads into inoculated agar from a disc or well.

Test [5] deals with Escherichia coli. The experiment in a line: Antibacterial activity against Escherichia coli D22 incubated overnight by agar disk diffusion clearance assay. The class given is functional. The gist of the method:
as §2

≈ marks a conversion by molar mass, not a printed value.

Consider `C[C@@H](O)[C@H](NC(=O)c1ccc(C#Cc2ccc(CN3CCOCC3)cc2)cc1)C(=O)NO`, for which the MIC (as a rule, the lowest concentration found to suppress growth) against Escherichia coli [1] worked out at 1 µM (≈ 0.437 µg/mL); in the test with Escherichia coli [2], 0.032 µM (≈ 0.014 µg/mL).
`O=C(NO)[C@H](CO)O[C@H](CO)c1ccc(C#Cc2ccc(CN3CCOCC3)cc2)cc1` came in with an MIC with Escherichia coli [1] of more than 256 µM. In addition, inhibition of growth against Escherichia coli [2] (MIC) required 4 µM (≈ 1.76 µg/mL). For the same compound, in test [3], the 50% inhibitory concentration (IC50) – broadly, the point on the concentration scale where inhibition reaches its midpoint – amounted to 2600 nM and the Ki (commonly a measure of affinity in units of concentration, obtained from inhibition or displacement) is 360 nM.
Consider `O=C(COCc1ccc(C#Cc2ccccc2)cc1)NO`, for which the minimum inhibitory concentration (MIC) against Escherichia coli [1] stood at 128 µM (≈ 36 µg/mL); against Escherichia coli [2] it was 4 µM (≈ 1.13 µg/mL). For the same compound, the IC50 in test [3] is more than 200000 nM.
Regarding `O=C(COCc1ccc(C#Cc2ccc(CN3CCOCC3)cc2)cc1)NO`, the MIC against Escherichia coli [1] worked out at 64 µM (≈ 24.3 µg/mL). In the test with Escherichia coli [2], this compound displayed an MIC of 1 µM (≈ 0.38 µg/mL). Further, in test [3], the IC50 worked out at 10500 nM and the inhibition constant (Ki) came out at 1450 nM.
`O=C(CO[C@H](CO)c1ccc(C#Cc2ccccc2)cc1)NO`: the minimum inhibitory concentration (MIC) was 256 µM (≈ 79.7 µg/mL) against Escherichia coli [1] and 4 µM (≈ 1.25 µg/mL) in the test with Escherichia coli [2]. Also, in test [3], the half-maximal inhibitory concentration (IC50) was found to be 480 nM. Also, in test [3], the Ki turned out to be 66 nM.
In the same order, the values of `O=C(CO[C@@H](CO)c1ccc(C#Cc2ccccc2)cc1)NO` are 256 µM (≈ 79.7 µg/mL), 32 µM (≈ 9.96 µg/mL), 31600 nM and 4400 nM.
In turn, `O=C(CO[C@H](CO)c1ccc(C#Cc2ccc(CN3CCOCC3)cc2)cc1)NO` had an MIC in the test on Escherichia coli [1] of 64 µM (≈ 26.3 µg/mL). Further, 0.5 µM (≈ 0.205 µg/mL) was the least that counted as inhibitory against Escherichia coli [2] (MIC). For the same compound, in test [3], the 50% inhibitory concentration (IC50) worked out at 690 nM and the affinity, expressed as Ki, was 95 nM.
In the same order, the values of `O=C(CO[C@@H](CO)c1ccc(C#Cc2ccc(CN3CCOCC3)cc2)cc1)NO` are more than 256 µM, 4 µM (≈ 1.64 µg/mL), 198000 nM and 27300 nM.
Turning to `O=C(NO)[C@H](CO)OCc1ccc(C#Cc2ccccc2)cc1`, the MIC in the test on Escherichia coli [1] is 128 µM (≈ 39.9 µg/mL); against Escherichia coli [2], 4 µM (≈ 1.25 µg/mL). Also, the “diameter of the inhibition zone (DIZ)” value worked out at 11.7 mm in the test on Escherichia coli [4] and 20.7 mm in the test on Escherichia coli [5]. Further, in test [3], the IC50 worked out at 1960 nM. Further, the inhibitory constant (Ki) in test [3] was 270 nM.
As for `O=C(NO)[C@@H](CO)OCc1ccc(C#Cc2ccccc2)cc1`, the MIC in the test with Escherichia coli [1] came out at 256 µM (≈ 79.7 µg/mL); in the test on Escherichia coli [2] it was 8 µM (≈ 2.49 µg/mL). The “diameter of the inhibition zone (DIZ)” value in the test on Escherichia coli [4] is 10.3 mm; in the test on Escherichia coli [5], 17 mm. In addition, the IC50 in test [3] came out at 1870 nM. The compound also had a Ki in test [3] of 260 nM.
As for `O=C(NO)[C@H](CO)OCc1ccc(C#Cc2ccc(CN3CCOCC3)cc2)cc1`, the values for the MIC in the test with Escherichia coli [1] and against Escherichia coli [2] were 64 µM (≈ 26.3 µg/mL) and 2 µM (≈ 0.821 µg/mL), respectively. Also, the “diameter of the inhibition zone (DIZ)” value is listed as 15.7 mm with Escherichia coli [4] and 25.8 mm with Escherichia coli [5]. The IC50 in test [3] turned out to be 2820 nM. For the same compound, in test [3], the affinity corresponds to a Ki of 390 nM.
On to `O=C(NO)[C@@H](CO)OCc1ccc(C#Cc2ccc(CN3CCOCC3)cc2)cc1`, for which the MIC against Escherichia coli [1] came out at 128 µM (≈ 52.5 µg/mL); with Escherichia coli [2] it was 4 µM (≈ 1.64 µg/mL). Besides, the “diameter of the inhibition zone (DIZ)” value in the test with Escherichia coli [4] came out at 12.3 mm; in the test on Escherichia coli [5], 22 mm. In addition, 1660 nM corresponded to half-maximal inhibition in test [3] (IC50). Besides, the inhibitory constant (Ki) in test [3] amounted to 230 nM.

The record behind these values is ChEMBL document CHEMBL3758088, “Synthesis and biological evaluation of enantiomerically pure glyceric acid derivatives as LpxC inhibitors” (Bioorg Med Chem, 2016).
